Data reported in ChEMBL document CHEMBL1135409, “Structure-activity relationships of a novel class of endothelin-A receptor antagonists and discovery of potent and selective receptor antagonist, 2-(benzo[1,3]dioxol-5-yl)-6-isopropyloxy-4-(4-methoxyphenyl)-2H-chromene-3-carboxylic acid (S-1255). 1. Study on structure-activity relationships and …” (J Med Chem, 2002).

Columns and labels:
Endothelin-1 receptor [1] = molecular target: T1, Endothelin-1 receptor (Rattus norvegicus, UniProt P26684); assay: Binding affinity for endothelin A receptor by inhibition of [125I]ET1 binding in rat aorta smooth muscle cells; assay type: tissue-based
T1 sequence (P26684 whole entry): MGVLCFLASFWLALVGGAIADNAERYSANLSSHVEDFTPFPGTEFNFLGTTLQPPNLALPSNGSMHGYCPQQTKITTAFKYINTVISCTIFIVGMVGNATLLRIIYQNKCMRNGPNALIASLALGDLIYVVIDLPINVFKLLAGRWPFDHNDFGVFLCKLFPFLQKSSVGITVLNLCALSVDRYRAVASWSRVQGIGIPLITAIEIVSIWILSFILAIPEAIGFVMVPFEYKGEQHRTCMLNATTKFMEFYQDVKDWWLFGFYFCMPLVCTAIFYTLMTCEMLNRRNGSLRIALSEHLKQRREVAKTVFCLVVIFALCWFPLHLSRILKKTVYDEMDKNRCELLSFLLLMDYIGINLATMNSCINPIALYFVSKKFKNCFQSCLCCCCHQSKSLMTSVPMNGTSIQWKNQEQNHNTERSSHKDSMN

[2] = molecular target: T2, Endothelin receptor type B (Homo sapiens, UniProt P24530); assay: Binding affinity at human Endothelin B receptor
T2 sequence (P24530 whole entry): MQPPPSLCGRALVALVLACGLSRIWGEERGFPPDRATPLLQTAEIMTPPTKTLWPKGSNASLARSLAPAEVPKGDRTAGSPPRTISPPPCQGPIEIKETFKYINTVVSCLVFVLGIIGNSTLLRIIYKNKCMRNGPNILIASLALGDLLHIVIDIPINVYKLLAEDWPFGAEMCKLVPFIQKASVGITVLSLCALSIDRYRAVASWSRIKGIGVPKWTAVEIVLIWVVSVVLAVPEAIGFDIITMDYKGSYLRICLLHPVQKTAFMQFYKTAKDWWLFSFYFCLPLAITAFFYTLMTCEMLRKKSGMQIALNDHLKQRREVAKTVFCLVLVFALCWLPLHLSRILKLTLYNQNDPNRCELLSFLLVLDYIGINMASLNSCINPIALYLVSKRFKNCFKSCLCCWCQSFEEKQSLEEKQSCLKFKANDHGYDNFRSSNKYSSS
Outline: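 Membranes from CHO cells expressing human ETB receptor were incubated with [125I]ET-3 (25 pM as added) and the test compound at various concentrations for 60 min at 37 °C. Buffer was HEPES (20 mM)-buffered Hank's solution with protease inhibitors. Samples were filtered on PEI-presoaked glass-fibre filters, washed with 50 mM Tris-HCl pH 7.4 and counted. Nonspecific binding was taken with 0.1 µM ET-3.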

[3] = molecular target: T3, Endothelin receptor type B (Sus scrofa, UniProt P35463); assay: Binding affinity to endothelin B receptor measured by inhibition of [125I]ET-3 binding recombinant pig ET-B receptor expressed in COS-7 cells; assay type: cell-based
T3 sequence (P35463 whole entry): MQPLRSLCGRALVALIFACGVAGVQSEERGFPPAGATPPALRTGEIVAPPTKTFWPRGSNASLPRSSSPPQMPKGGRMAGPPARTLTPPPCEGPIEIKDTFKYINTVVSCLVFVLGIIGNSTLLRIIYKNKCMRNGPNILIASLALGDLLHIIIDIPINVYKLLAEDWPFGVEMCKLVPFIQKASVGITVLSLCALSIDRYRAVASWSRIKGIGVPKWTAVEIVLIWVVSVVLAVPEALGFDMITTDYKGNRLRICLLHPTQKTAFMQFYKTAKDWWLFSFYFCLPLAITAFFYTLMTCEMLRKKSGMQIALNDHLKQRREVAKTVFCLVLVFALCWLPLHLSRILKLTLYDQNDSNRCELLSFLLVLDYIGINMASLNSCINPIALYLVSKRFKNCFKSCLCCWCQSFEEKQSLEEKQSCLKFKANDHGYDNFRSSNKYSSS
Outline: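 COS cells transfected with porcine ETB cDNA, in Hank's solution with 20 mM HEPES and protease inhibitors. Stopped by filtration on GF/C filters presoaked in 1% polyethylenimine, washed with 50 mM Tris-HCl pH 7.4, then counted. Nonspecific binding taken with 0.1 μM ET-3.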

Endothelin-1 receptor [4] = molecular target: T4, Endothelin-1 receptor (Homo sapiens, UniProt P25101); assay: Binding affinity at human Endothelin A receptor
T4 sequence (P25101 whole entry): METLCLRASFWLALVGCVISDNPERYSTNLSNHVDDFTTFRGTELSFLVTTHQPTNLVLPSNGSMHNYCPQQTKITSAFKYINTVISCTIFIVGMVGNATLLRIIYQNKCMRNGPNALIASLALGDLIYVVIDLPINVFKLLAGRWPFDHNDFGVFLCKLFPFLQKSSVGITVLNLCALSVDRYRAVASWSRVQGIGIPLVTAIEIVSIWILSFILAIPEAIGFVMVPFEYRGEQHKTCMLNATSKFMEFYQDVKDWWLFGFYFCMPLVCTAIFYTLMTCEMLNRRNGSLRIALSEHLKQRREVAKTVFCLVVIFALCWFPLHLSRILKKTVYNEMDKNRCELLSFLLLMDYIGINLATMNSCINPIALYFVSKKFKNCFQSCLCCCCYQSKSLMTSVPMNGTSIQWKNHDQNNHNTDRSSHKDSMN
Outline: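 Membranes from CHO cells expressing human ETA receptor were incubated with [125I]ET-1 and the test compound at various concentrations for 60 min at 37 °C. Buffer was Hank's solution with 20 mM HEPES and protease inhibitors. Bound ligand was collected on PEI-presoaked glass-fibre filters and washed with 50 mM Tris-HCl pH 7.4, then counted.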

[5] = Ratio of inhibitory concentrations at ET-B receptor relative to that of ET-A receptor

Q: With COc1ccc(C2=C(C(=O)O)[C@@H](c3ccc4c(c3)OCO4)Oc3ccc(OC(C)C)cc32)cc1 as the compound, how does the IC50 (Endothelin-1 receptor [1]) read?
A: Its IC50 is 0.19 nM.

Q: And the IC50 [2]?
A: Its IC50 is 200 nM.

Q: What about the IC50 [3] of the same compound?
A: The IC50 was 120 nM.

Q: What about the IC50 (Endothelin-1 receptor [4]) of the same compound?
A: The IC50 was 0.45 nM.

Q: What does the source list for COC1=C(C(=O)O)[C@@H](c2ccc3c(c2)OCO3)Oc2ccc(OC(C)C)cc21?
A: IC50 (Endothelin-1 receptor [1]): 5.2 nM; Ratio [5]: 670; IC50 [3]: 3500 nM

Q: With CC(C)Oc1ccc2c(c1)C=C(C(=O)O)[C@@H](c1ccc3c(c1)OCO3)O2 as the compound, how does the IC50 (Endothelin-1 receptor [1]) read?
A: Its IC50 is 240 nM.

Q: What about the Ratio [5] of the same compound?
A: The Ratio was 220.

Q: What about the IC50 [3] of the same compound?
A: Its IC50 is 52000 nM.

Q: Which results are given for CCCCOC1=C(C(=O)O)C(c2ccc3c(c2)OCO3)Oc2ccccc21 (stereo unspecified)?
A: IC50 (Endothelin-1 receptor [1]): 66 nM; Ratio [5]: 74; IC50 [3]: 4900 nM

Q: For COc1ccc(C2=C(C(=O)O)C(c3ccc4c(c3)OCO4)Oc3ccc(OC(C)CO)cc32)cc1 (stereo unspecified), which IC50 (Endothelin-1 receptor [1]) is on record?
A: Its IC50 is 2.8 nM.

Q: And the Ratio [5]?
A: Its Ratio is 61.

Q: What about the IC50 [3] of the same compound?
A: Its IC50 is 170 nM.

Q: Which results are given for COc1ccc(C2=C(C(=O)O)C(c3ccc4c(c3)OCO4)Oc3ccc(OCc4ccccc4)cc32)cc1 (stereo unspecified)?
A: IC50 (Endothelin-1 receptor [1]): 62 nM; Ratio [5]: 13; IC50 [3]: 790 nM

Q: With COC1=C(C(=O)O)C(c2ccc3c(c2)OCO3)Oc2ccc(OC(C)C)cc21 (stereo unspecified) as the compound, how does the IC50 (Endothelin-1 receptor [1]) read?
A: Its IC50 is 9.1 nM.

Q: What about the Ratio [5] of the same compound?
A: Its Ratio is 700.

Q: What about the IC50 [3] of the same compound?
A: The IC50 was 6400 nM.

Q: For CCCCOC1=C(C(=O)O)C(c2ccc3c(c2)OCO3)Oc2ccc(OCCCC)cc21 (stereo unspecified), which IC50 (Endothelin-1 receptor [1]) is on record?
A: The IC50 was 3 nM.

Q: And the Ratio [5]?
A: Its Ratio is 160.

Q: And the IC50 [3]?
A: The IC50 was 470 nM.

Q: Which IC50 (Endothelin-1 receptor [1]) does the source give for CCCCOC1=C(C(=O)O)C(c2ccc3c(c2)OCO3)Oc2ccc(OCC)cc21 (stereo unspecified) here?
A: The IC50 was 4.2 nM.

Q: What about the Ratio [5] of the same compound?
A: The Ratio was 380.

Q: What about the IC50 [3] of the same compound?
A: The IC50 was 1600 nM.

Q: Which results are given for CCCCOc1ccc2c(c1)C(c1ccc(OC)cc1)=C(C(=O)O)C(c1ccc3c(c1)OCO3)O2 (stereo unspecified)?
A: IC50 (Endothelin-1 receptor [1]): 17 nM; Ratio [5]: 7.6; IC50 [3]: 130 nM
